Data: PubChem BioAssay AID504383 (The Scripps Research Institute Molecular Screening Center, 2011)
About 1,200 (48%) of roughly 2,500 compounds were called active. So high a share suggests a set chosen from earlier hits. Some of the results follow. A number with no mark means an inactive call.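 The calls were made as follows: active = mean activation above the low control average plus 3 SD, as set in the primary screen (cut at about 12% in these data); inactive = the rest.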

These compounds were tested against Troponin I, cardiac muscle (Homo sapiens) + Troponin T, cardiac muscle (Homo sapiens) + Troponin C, slow skeletal and cardiac muscles (Homo sapiens) (UniProt P19429+P45379+P63316) (assay: calcium sensitizers of cardiac thin filaments – biochemical, IANBD-TnC fluorescence, triplicate, confirmation (AID 504383;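 also: 0% = DMSO at 0.472 mM calcium and 100% = DMSO at 2.9 mM calcium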)). Conditions: IANBD-labeled cardiac RTF, Ca2+ sensitivity fluorescence; at 7.2 µM; stronger effect = higher value; scaled from EC20 to saturating calcium; tested at EC20 calcium, 0.472 mM.
In short: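 Test system: labelled regulated thin filament protein complex. Dosing: single nominal compound dose of 7.2 µM. Benchmarks: EC20 and EC100 calcium wells. Read-out basis: fluorescence gain scaled between EC20 and EC100 calcium controls. Probe or stimulus: submaximal calcium at 0.472 mM (EC20). Technique: fluorescence. Times: 15 min compound exposure, 25 °C.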
For `CCOc1ccc(C(C(=O)NC2CCCCC2)N(C(=O)Cc2cccs2)c2ccc(-n3cnnn3)c(OC)c2)cc1` (centres undefined), the activation was 3.97%.
With `O=C(COC(=O)c1cc(-c2cccc3ccccc23)nc2ccccc12)NC1CCS(=O)(=O)C1` (centres undefined) the activation was 13.5% (active).
`N#CC1=C(N)Oc2ccc3ccc(O)cc3c2C1c1ccsc1` (centres undefined) was tested, and the activation was 31.6% (active).
For `S=c1[nH]nc(-c2ccc(Cl)cc2)n1-c1ccc2c(c1)OCCO2`, the activation was 136% (active).
In the case of `O=C(NCc1ccco1)/C(=C\c1ccco1)NC(=O)c1ccc(Br)o1`, the activation is reported as 72.9% (active).
In the case of `COc1ccc(/C=N/Nc2ncc(C(F)(F)F)cc2Cl)cc1OC`, the activation is reported as -2.64%.
Compound `N#C/C(=C\c1ccc(N2CCOCC2)o1)C(=O)N1CCOCC1` has an activation of 6.09%.
In the case of `O=C(NC1CCCCC1)c1cc2nc3c(c(C(F)(F)F)n2n1)CCCC3`, the activation is reported as 29.3% (active).
For `CCCN1CCc2c(sc(NC(=S)NC(=O)c3ccccc3)c2C#N)C1`, the activation was 270% (active).
For `CC(=O)OCCn1c2nc(=O)[nH]c(=O)c-2nc2cc(C)c(C)cc21`, the activation was 1.76%.
`CCCCN1C(=O)/C(=C/C=C2\SCCN2C)SC1=S` gave an activation of 7.61%.
With `C=C1CCN([C@@H](Cc2ccccc2)C(=O)O)S(=O)(=O)c2ccccc21` the activation was 15.6% (active).
`COc1cc(OC)c(NC(=O)c2cc3ccccc3cc2O)cc1Cl` was tested, and the activation was 12.7% (active).
In the case of `O=C(Nc1ccccc1C(=O)N/N=C/c1ccco1)c1ccc(F)cc1`, the activation is reported as 10.3%.
With `O=C(NN1C(=O)c2ccccc2NC1c1ccco1)c1ccccc1` (centres undefined) the activation was 3.92%.
For `CCN(CC)c1ccc(/C=C/C(=O)c2ccc(Br)cc2)cc1`, the activation was 11.2%.
`O=C(Nc1ccccc1)NC1CS(=O)(=O)CC1O` (centres undefined) was tested, and the activation was 149% (active).
With `COC(=O)c1ccc2c(c1)NC1=C(C(=O)CC(C)(C)C1)C(c1ccncc1)N2` (centres undefined) the activation was 9.24%.
With `Cc1[nH]c(=S)c(C#N)c(C)c1CCC#N` the activation was 8.9%.
With `CCN(CC)C(=O)Cn1c(C)c(/C=C/c2cc[n+](C)cc2)c2ccccc21` the activation was 6.95%.
Compound `Cc1cccc2cc3c(N)c(C(=O)N4CCCc5ccccc54)sc3nc12` has an activation of 6.58%.
`CCc1ccc(/C=N/n2c(C)cc(C)c(C#N)c2=O)cc1` was tested, and the activation was 7.16%.
In the case of `COc1ccc(OC)c(NC(=O)NCCc2cccc(Cl)c2)c1`, the activation is reported as 5.54%.
For `CCOc1ccc(C2C(C#N)=C(N)SC(N)=C2C#N)cc1OCC`, the activation was 51.3% (active).
In the case of `O=C1S/C(=C/c2ccc(N3CCOCC3)o2)C(=O)N1Cc1ccc(F)cc1`, the activation is reported as 54.8% (active).
Compound `Cc1ccc(/C=C2\Oc3c(ccc(O)c3CN3CCN(C)CC3)C2=O)cc1` has an activation of 1.83%.
In the case of `Oc1[nH]c2ccccc2c1N=Nc1ccccc1Cl`, the activation is reported as 4.59%.
With `CCOC(=O)c1sc(=NC(=O)c2cc(OC)c(OC)c(OC)c2)n(C)c1C` the activation was 266% (active).
Work on `COc1ccc(CN2CCC(C(=O)N3CCN(c4ccccc4F)CC3)CC2)cc1OC` yielded an activation of 8.86%.
With `Cc1cc(/C=C2\SC(=S)N(C)C2=O)c(C)n1-c1ccccc1O` the activation was 33% (active).
Work on `O=C(NCC(=O)N1CCN(c2ncccn2)CC1)c1ccccc1OC(F)F` yielded an activation of 0.94%.
For `COc1ccc(/C=c2\s/c(=C/C(=O)c3ccc(C)cc3)[nH]c2=O)c(OC)c1`, the activation was 10.7%.
Work on `C/C(Cn1cnc([N+](=O)[O-])n1)=N\NC(=O)c1cccc(F)c1` yielded an activation of 8.55%.
Compound `CC(=NNC(=O)c1ccncc1)c1ccc2ccccc2c1O` has an activation of 6.88%.
`O=[n+]1c2c(n([O-])c3cc(F)c(N4CCCC4)cc31)CCCC2` was tested, and the activation was 259% (active).
For `COc1ccc(N=Cc2cc3c(cc2O)OC(N)=C(C#N)C3c2ccccc2)cc1` (centres undefined), the activation was 95.8% (active).
`COc1ccc(NC(=O)CSc2nncc3ccccc23)cc1` gave an activation of 1.45%.
For `COc1ccc(-c2cc(C(F)(F)F)c3c(N)c(C(=O)NCCSC)sc3n2)cc1`, the activation was 5.88%.
`O=C(NCc1cccc(F)c1)c1cccc2c1C(=O)c1ccc(N3CCCC3)cc1S2(=O)=O` was tested, and the activation was 8.28%.
`N#Cc1cc(C(=O)c2ccccc2O)cn(-c2nccs2)c1=O` was tested, and the activation was 45.5% (active).
Work on `Cc1cc2nc3c(=O)[nH]c(=O)[nH]c3nc2c([N+](=O)[O-])c1N` yielded an activation of 2.96%.
Compound `COc1ccccc1/C=[N+](\[O-])C1SC(=S)N(C)C1(C)C` (centres undefined) has an activation of 8.76%.
`CN1/C(=C\C=C2\N=C(c3ccc(F)cc3)OC2=O)C(C)(C)c2ccccc21` was tested, and the activation was 13.9% (active).
In the case of `COc1cc2c(cc1[N+](=O)[O-])-c1ccccc1C2`, the activation is reported as 302% (active).
`CCCN(CCC)c1nc2c(C)cccn2c(=O)c1/C=C1/SC(=S)N(Cc2ccco2)C1=O` showed an activation of 3.6%.
For `CCCCN1C(=O)/C(=C/C=C2\Oc3ccccc3N2CC)SC1=S`, the activation was 53.5% (active).
`CC(C)c1ccc(C2c3[nH]c4ccccc4c3C[C@H]3C(=O)N(c4ccccc4C(=O)N4CCC(C(=O)O)CC4)C(=O)N23)cc1` (some centres undefined) was tested, and the activation was 12% (active).
`NS(=O)(=O)c1ccc(-c2ccc(/C=C3\SC(=S)N(C4CCS(=O)(=O)C4)C3=O)o2)cc1` (centres undefined) was tested, and the activation was 17.8% (active).
Compound `CCn1c(=N)n(CC(O)c2ccccc2)c2ccccc21` (centres undefined) has an activation of 9.44%.
`COc1cccc2c1C(=O)c1c(O)c3c(c(O)c1C2=O)CC(O)(C(C)=O)CC3OC1CC(O)C(O)C(C)O1` (centres undefined) was tested, and the activation was 75.5% (active).
In the case of `CCN1/C(=C2\SC(=S)N(Cc3ccccc3)C2=O)Sc2ccccc21`, the activation is reported as -1.47%.
In the case of `Cc1cc(N2C(=O)C(O)=C(C(=O)c3cccs3)C2c2ccc(F)cc2)no1` (centres undefined), the activation is reported as 23.8% (active).
`COC(=O)C1=C(O)/C(=C\c2ccc(CNS(=O)(=O)c3ccc(Cl)cc3)o2)N=C1C` was tested, and the activation was 9.05%.
`CCCCC(=O)Nc1ccc(C(=O)Nc2ccc(OC)cc2[N+](=O)[O-])cc1` was tested, and the activation was 13.3% (active).
`Cc1cc(C)n(NC(=S)NC2CCCCC2)c(=O)c1C#N` gave an activation of 7.29%.
`O=c1cc2oc3cc(O)c(O)cc3c(-c3ccccc3O)c-2cc1O` was tested, and the activation was 16.1% (active).
With `COCCn1c(=O)c2ccccc2c2ccccc2c1=O` the activation was 89% (active).
`CN(C)CCNc1ccc2ncn3c4ccc(O)cc4c(=O)c1c23` was tested, and the activation was 11.4%.
Work on `CC(=O)n1c(C=Nc2ccc(Cl)cc2)c(O)c2ccccc21` yielded an activation of 10.7%.
In the case of `O=C(NC1CCCCC1)c1ccccc1NC(=S)NC(=O)C1CCC1`, the activation is reported as 24.5% (active).
`CS(=O)(=O)N(CC(=O)NCCSCc1ccccc1)c1ccccc1` showed an activation of 7.88%.
`COC(=O)c1ccc2c(c1)C(C)(C)C(/C=C/c1ccccc1O)=[N+]2C` was tested, and the activation was 7.52%.
For `CCOc1ccc(N=C2NC(=O)S/C2=C\c2ccc(N(C)C)cc2)cc1`, the activation was 5340% (active).
Work on `COc1ccccc1N1C(=O)c2cccc3c(N(C)CCO)ccc(c23)C1=O` yielded an activation of 7.87%.
`COc1ccccc1/C=C/C=C1\Oc2c(ccc(O)c2CN2CCN(CCO)CC2)C1=O` was tested, and the activation was 41.9% (active).
`Nc1cnccc1C(=O)O` was tested, and the activation was 26% (active).
`O=[N+]([O-])c1ccc(N/N=C\c2ccccc2OCc2ccccc2)cc1` was tested, and the activation was 19.2% (active).
In the case of `Cc1ccc(C)c(NC(=O)COC(=O)Cc2ccsc2)c1`, the activation is reported as 12.3% (active).
For `O=S(=O)(c1ccc(NC(=S)Nc2ccccc2)cc1)N1CCOCC1`, the activation was 24.5% (active).
For `CCc1ccc2c(c1)C(NC(C)=O)C(=O)N2CC` (centres undefined), the activation was 6.29%.
With `N#C/C(=C/c1ccc(N2CCCCC2)o1)C(=O)Nc1ccc(Cl)cc1` the activation was 111% (active).
With `CC(=O)OCC[N+](C)(C)C` the activation was 54.7% (active).
In the case of `CC(C(=O)c1ccc(Br)cc1)[n+]1cccc2ccccc21` (centres undefined), the activation is reported as 64.2% (active).
Work on `CCC(=O)Nc1nc2c(c(=O)[nH]1)CCCC2` yielded an activation of 4.12%.
In the case of `COc1ccc(N=Nc2nc3ccc(Br)cc3n2C)cc1`, the activation is reported as 10.6%.
`Cc1ccc(C)c(C(=O)CCC(=O)NCc2ccc(Cl)cc2)c1` gave an activation of 10.5%.
For `CN1C(=O)/C(=C\c2ccc(N(C)C)cc2)OC1=S`, the activation was 223% (active).
For `N=C1/C(=C\c2coc3ccccc3c2=O)C(=O)N=C2SC=CN12`, the activation was 12.3% (active).
`COc1ccc(N/C=C\C(=O)c2ccc(Br)cc2)cc1OC` was tested, and the activation was 59.4% (active).
`CCCN1CC=C2C(C#N)=C(N)C(C#N)(C#N)C(c3cc(OC)ccc3OC)C2C1` (centres undefined) was tested, and the activation was 2.79%.
`CCCC(NC(=O)CCc1c(C)c2cc3c(-c4ccccc4)coc3cc2oc1=O)C(=O)O` (centres undefined) was tested, and the activation was 181% (active).
For `CCOc1ccc(CNC(=O)c2ccc(Sc3ccc(Cl)cc3)c(NC(C)=O)c2)cc1`, the activation was 16.5% (active).
`O=C1CC(c2ccccc2)=NN1c1ccc([N+](=O)[O-])cc1` showed an activation of 10.7%.
With `O=C(CSc1nc2ncc(Br)cc2[nH]1)c1cccc([N+](=O)[O-])c1` the activation was 64% (active).
In the case of `C=CCOc1ccc(CNc2ccc3[nH]c(=O)[nH]c3c2)cc1OCC`, the activation is reported as 25% (active).
In the case of `CCN1C(=O)/C(=C/N2CCc3ccccc32)SC1=S`, the activation is reported as 50% (active).
For `Cc1n[nH]c(C)c1N1C(=O)c2cccc3c(N4CCCCCC4)ccc(c23)C1=O`, the activation was 5.61%.
With `CCCOc1ccc(-c2nn(-c3ccccc3)cc2/C=C2\SC(N)=NC2=O)cc1` the activation was -0.61%.
For `Cn1c(=O)cc(N)n(Cc2ccccc2)c1=O`, the activation was 42.5% (active).
For `NS(=O)(=O)c1ccc(NC(=O)COc2ccc(C(=O)c3ccc(F)cc3)cc2)cc1`, the activation was 1350% (active).
Compound `Cc1ccc(NC2OC(C(O)CO)C(O)C2O)cc1[N+](=O)[O-]` (centres undefined) has an activation of 8.56%.
`CCCN(CCC)CC(O)Cn1cc(/C=C/C(=O)c2cccs2)c2ccccc21` (centres undefined) gave an activation of 11.6%.
For `CN1CCN(CCNC(=O)Nc2ccc(Cl)cc2)CC1`, the activation was 13.4% (active).
For `Cc1ccc(NC(=S)Nc2ccc3nc(-c4ccccn4)c(-c4ccccn4)nc3c2)cc1C`, the activation was 15.9% (active).
With `O=C(c1ccccc1C(=O)N1CCN(c2ccccc2)CC1)N1CCN(c2ccccc2)CC1` the activation was 0.49%.
In the case of `N#C/C(=C\c1ccc(N2CCOCC2)o1)C(=O)NCCc1ccccc1`, the activation is reported as 43.7% (active).
`Cc1c(C)[n+](=O)c(-c2ccc(Br)cc2)c(C)n1[O-]` was tested, and the activation was 1060% (active).
With `COc1ccc(C2c3ccc(O)cc3Oc3ncn(CCN4CCOCC4)c(=N)c32)cc1OC` (centres undefined) the activation was 23% (active).
`COc1cccc(CNC(=O)CCC(=O)N2CC(C)Oc3ccccc32)c1OC` (centres undefined) was tested, and the activation was 4.26%.
